Measurements as given in ChEMBL document CHEMBL4665666, “Discovery and characterization of trypanocidal cysteine protease inhibitors from the 'malaria box'” (Eur J Med Chem, 2019).

How the values were obtained:
[1] = system: Schistosoma mansoni; assay: Inhibition of recombinant Schistosoma mansoni SmCB1 expressed in Pichia pastoris at 5 uM using Z-FR-AMC as substrate preincubated for 10 mins followed by substrate addition and measured at 23 sec interval for 30 mins by fluorimetric analysis relative to control
Procedure, shortened: (§1)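 SmCB1 (recombinant, 8 nM) in 0.1 M sodium acetate pH 5.5 with 0.01% Triton X-100 and 4 mM β-mercaptoethanol. Compound at 5 µM, either not pre-incubated or pre-incubated 10 min with enzyme. Z-FR-AMC 20 µM, fluorescence 340/440 nm every 23 s for 30 min. Inhibition is versus DMSO, with E-64 control; each condition in duplicate.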

[2] = target: Cruzipain (Trypanosoma cruzi) (UniProt P25779); assay: Inhibition of recombinant Trypanosoma cruzi cruzain at 5 uM using Z-FR-AMC as substrate and measured at 12 sec interval for 5 mins without preincubation by fluorimetric analysis relative to control
Procedure, shortened: (§2)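 Recombinant rhodesain or cruzain (1 nM) in 0.1 M sodium acetate pH 5.5, 0.01% Triton X-100, 1 mM β-mercaptoethanol. Compound at a single concentration, either without or after 10 min enzyme pre-incubation. Inhibition is relative to DMSO, with E-64 as positive control. Done in duplicate (primary screen) or triplicate.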

[3] = target: Rhodesain (Trypanosoma brucei rhodesiense) (UniProt Q95PM0); assay: Inhibition of recombinant Trypanosoma brucei rhodesain expressed in Pichia pastoris at 5 uM using Z-FR-AMC as substrate and measured at 12 sec interval for 5 mins without preincubation by fluorimetric analysis relative to control; procedure, shortened: as §2
[4] = target: Rhodesain (Trypanosoma brucei rhodesiense) (UniProt Q95PM0); assay: Inhibition of recombinant Trypanosoma brucei rhodesain expressed in Pichia pastoris at 5 uM using Z-FR-AMC as substrate preincubated for 10 mins followed by substrate addition and measured at 12 sec interval for 5 mins by fluorimetric analysis relative to control; conditions: time 15.0 min; procedure, shortened: as §2
[5] = target: Cruzipain (Trypanosoma cruzi) (UniProt P25779); assay: Inhibition of recombinant Trypanosoma cruzi cruzain at 5 uM using Z-FR-AMC as substrate preincubated for 10 mins followed by substrate addition and measured at 12 sec interval for 5 mins by fluorimetric analysis relative to control; conditions: time 15.0 min; procedure, shortened: as §2
[6] = system: Schistosoma mansoni; assay: Inhibition of recombinant Schistosoma mansoni SmCB1 expressed in Pichia pastoris at 5 uM using Z-FR-AMC as substrate and measured at 23 sec interval for 30 mins without preincubation by fluorimetric analysis relative to control; procedure, shortened: as §1
[7] = system: Trypanosoma cruzi; assay: Trypanocidal activity against Trypanosoma cruzi Tulahuen C4 assessed as reduction in parasite viability; type: functional, organism-based
[8] = target: Rhodesain (Trypanosoma brucei rhodesiense) (UniProt Q95PM0); assay: Inhibition of recombinant Trypanosoma brucei rhodesain expressed in Pichia pastoris at 10 uM using Z-FR-AMC as substrate preincubated for 10 mins followed by substrate addition and measured at 12 sec interval for 5 mins by fluorimetric analysis relative to control; conditions: time 15.0 min
Procedure, shortened: as §2, with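 “pre-incubation. Z-FR-AMC 2.5 µM, read at 340/440 nm every 12 s for 5 min.” for “pre-incubation.”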

[9] = target: Rhodesain (Trypanosoma brucei rhodesiense) (UniProt Q95PM0); assay: Inhibition of recombinant Trypanosoma brucei rhodesain expressed in Pichia pastoris at 10 uM using Z-FR-AMC as substrate and measured at 12 sec interval for 5 mins without preincubation by fluorimetric analysis relative to control
Procedure, shortened: as §2, with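 “pre-incubation. Z-FR-AMC 2.5 µM, read at 340/440 nm every 12 s for 5 min.” for “pre-incubation.”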

[10] = system: Trypanosoma brucei brucei; assay: Trypanocidal activity against Trypanosoma brucei brucei Squib 427 assessed as reduction in parasite viability; type: functional, organism-based
[11] = system: Trypanosoma brucei rhodesiense; assay: Trypanocidal activity against Trypanosoma brucei rhodesiense STI B900 assessed as reduction in parasite viability; type: functional, organism-based
[12] = target: Cruzipain (Trypanosoma cruzi) (UniProt P25779); assay: Inhibition of recombinant Trypanosoma cruzi cruzain at 10 uM using Z-FR-AMC as substrate preincubated for 10 mins followed by substrate addition and measured at 12 sec interval for 5 mins by fluorimetric analysis relative to control; conditions: time 15.0 min
Procedure, shortened: as §2, with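 “pre-incubation. Z-FR-AMC 2.5 µM, read at 340/440 nm every 12 s for 5 min.” for “pre-incubation.”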

[13] = target: Cruzipain (Trypanosoma cruzi) (UniProt P25779); assay: Inhibition of recombinant Trypanosoma cruzi cruzain at 10 uM using Z-FR-AMC as substrate and measured at 12 sec interval for 5 mins without preincubation by fluorimetric analysis relative to control
Procedure, shortened: as §2, with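 “pre-incubation. Z-FR-AMC 2.5 µM, read at 340/440 nm every 12 s for 5 min.” for “pre-incubation.”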

[14] = target: Cruzipain (Trypanosoma cruzi) (UniProt P25779); assay: Inhibition of recombinant Trypanosoma cruzi cruzain at 10 uM preincubated with BSA for 5 mins followed by incubation with enzyme for 5 mins followed by substrate addition relative to control; conditions: time 10.0 min
Procedure, shortened: (§3)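 For BSA sensitivity, compound was held 5 min with BSA (2 mg/mL in 0.001% Triton X-100), then 5 min with 1 nM cruzain, before substrate was added and activity monitored. Parallel runs omitted BSA under otherwise identical conditions.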

[15] = target: Cruzipain (Trypanosoma cruzi) (UniProt P25779); assay: Inhibition of recombinant Trypanosoma cruzi cruzain at 10 uM preincubated for 10 mins in absence of Triton X-100 relative to control
Procedure, shortened: (§4)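 To test detergent sensitivity, cruzain was pre-incubated 10 min at room temperature with compound with no Triton X-100, 0.01% or 0.1% Triton X-100. Cleavage of Z-FR-AMC was then followed at pH 5.5 in acetate buffer. Percent inhibition was compared across detergent levels.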

[16] = target: Cruzipain (Trypanosoma cruzi) (UniProt P25779); assay: Inhibition of recombinant Trypanosoma cruzi cruzain at 10 uM preincubated for 10 mins in presence of 0.01% Triton X-100 relative to control; procedure, shortened: as §4
[17] = target: Cruzipain (Trypanosoma cruzi) (UniProt P25779); assay: Inhibition of recombinant Trypanosoma cruzi cruzain at 10 uM preincubated for 10 mins in presence of 0.1% Triton X-100 relative to control; procedure, shortened: as §4
[18] = target: Cruzipain (Trypanosoma cruzi) (UniProt P25779); assay: Inhibition of recombinant Trypanosoma cruzi cruzain at 10 uM preincubated with enzyme for 5 mins followed by substrate addition in absence of BSA relative to control; procedure, shortened: as §3
[19] = target: Cruzipain (Trypanosoma cruzi) (UniProt P25779); assay: Inhibition of recombinant Trypanosoma cruzi cruzain at 20 uM using Z-FR-AMC as substrate preincubated for 10 mins followed by substrate addition and measured at 12 sec interval for 5 mins by fluorimetric analysis relative to control; conditions: time 15.0 min
Procedure, shortened: as §2, with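 “pre-incubation. Z-FR-AMC 2.5 µM, read at 340/440 nm every 12 s for 5 min.” for “pre-incubation.”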

[20] = target: Cruzipain (Trypanosoma cruzi) (UniProt P25779); assay: Inhibition of recombinant Trypanosoma cruzi cruzain at 20 uM using Z-FR-AMC as substrate and measured at 12 sec interval for 5 mins without preincubation by fluorimetric analysis relative to control
Procedure, shortened: as §2, with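 “pre-incubation. Z-FR-AMC 2.5 µM, read at 340/440 nm every 12 s for 5 min.” for “pre-incubation.”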

[21] = target: Rhodesain (Trypanosoma brucei rhodesiense) (UniProt Q95PM0); assay: Inhibition of recombinant Trypanosoma brucei rhodesain expressed in Pichia pastoris at 20 uM using Z-FR-AMC as substrate and measured at 12 sec interval for 5 mins without preincubation by fluorimetric analysis relative to control
Procedure, shortened: (§5)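 Run with no pre-incubation or with 10 min enzyme-compound pre-incubation. Fluorescence read at 340/440 nm. Concentration was set by solubility under assay conditions. Inhibition is against DMSO, with E-64 as positive control; triplicate.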

[22] = target: Rhodesain (Trypanosoma brucei rhodesiense) (UniProt Q95PM0); assay: Inhibition of recombinant Trypanosoma brucei rhodesain expressed in Pichia pastoris at 20 uM using Z-FR-AMC as substrate preincubated for 10 mins followed by substrate addition and measured at 12 sec interval for 5 mins by fluorimetric analysis relative to control; conditions: time 15.0 min; procedure, shortened: as §5

Rhodesain (Trypanosoma brucei rhodesiense), sequence (Q95PM0 1-450): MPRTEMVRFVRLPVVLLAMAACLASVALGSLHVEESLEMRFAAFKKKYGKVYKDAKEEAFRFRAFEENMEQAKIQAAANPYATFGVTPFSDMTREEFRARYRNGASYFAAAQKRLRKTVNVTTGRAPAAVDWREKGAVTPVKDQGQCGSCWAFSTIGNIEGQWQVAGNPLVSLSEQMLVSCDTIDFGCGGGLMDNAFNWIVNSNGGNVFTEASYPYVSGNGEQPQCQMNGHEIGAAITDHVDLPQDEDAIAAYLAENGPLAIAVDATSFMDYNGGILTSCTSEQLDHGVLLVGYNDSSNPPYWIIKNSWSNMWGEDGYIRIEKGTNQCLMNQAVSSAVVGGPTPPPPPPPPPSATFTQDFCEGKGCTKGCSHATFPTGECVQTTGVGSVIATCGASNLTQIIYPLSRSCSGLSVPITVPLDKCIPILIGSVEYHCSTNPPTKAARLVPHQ
Cruzipain (Trypanosoma cruzi), sequence (P25779 123-467 limits assumed): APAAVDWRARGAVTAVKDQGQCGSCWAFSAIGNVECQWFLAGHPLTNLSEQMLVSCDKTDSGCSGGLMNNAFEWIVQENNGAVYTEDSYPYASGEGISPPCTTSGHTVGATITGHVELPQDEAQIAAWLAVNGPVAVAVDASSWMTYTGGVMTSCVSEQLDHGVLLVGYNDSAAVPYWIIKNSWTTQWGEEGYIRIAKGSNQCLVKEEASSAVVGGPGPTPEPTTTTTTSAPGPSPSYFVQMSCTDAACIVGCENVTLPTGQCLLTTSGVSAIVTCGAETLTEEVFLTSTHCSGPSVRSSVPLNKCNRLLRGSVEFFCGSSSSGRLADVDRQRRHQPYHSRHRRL

Cc1cc(NC(=O)c2cccc(C(F)(F)F)c2)n(-c2nc(-c3ccc4c(c3)OCO4)cs2)n1
inhibition [1]: 47.3%
inhibition [2]: 18.4%
inhibition [3]: 41%
inhibition [4]: 69.4%
inhibition [5]: 42%
inhibition [6]: 0%

O=C1C2=C(Nc3ccccc3SC2c2ccccc2)c2ccccc21 (stereo not given)
inhibition [1]: 0.3%
inhibition [6]: 36.8%

CC(=O)c1ccc(NC(=O)CSc2nc(-c3ccccc3Cl)ns2)cc1
inhibition [2]: 55.2%
IC50 [7]: 32 µM
inhibition [3]: 39.9%
inhibition [4]: 67.5%
inhibition [8]: 43%
inhibition [9]: 10%
IC50 [10]: 32 µM
inhibition [5]: 76.6%
IC50 [11]: 32 µM
inhibition [12]: 23%
inhibition [13]: 10%

Cc1ccc(CSCc2ccc(C(=O)NC3CC3)o2)cc1
inhibition [1]: 50%
inhibition [6]: 4.7%

Cc1cc(NC(=O)C2c3ccccc3C(=O)N(CC(C)C)C2c2cccs2)no1 (stereo not given)
inhibition [1]: 0%
inhibition [6]: 44.9%

COc1ccc(-c2cc3c(nn2)-c2ccccc2C3=O)cc1
inhibition [1]: 38.5%
inhibition [6]: 13.6%

c1ccc(-c2ccc(-c3nc4ccccc4[nH]3)cc2)cc1
inhibition [14]: 29%
inhibition [2]: 77%
IC50 [7]: 32 µM
inhibition [3]: 42.2%
inhibition [15]: 100%
inhibition [4]: 52.9%
inhibition [8]: 52%
inhibition [9]: 14%
inhibition [16]: 38.4%
IC50 [10]: 32 µM
inhibition [5]: 87.1%
IC50 [11]: 32 µM
inhibition [12]: 38%
inhibition [17]: 7.3%
inhibition [13]: 33%
inhibition [18]: 41.3%

COc1ccc(Br)cc1C1Nc2ccc3ccccc3c2C2=C1C(=O)CC(c1ccccc1)C2 (stereo not given)
inhibition [1]: 50%
inhibition [2]: 7%
inhibition [3]: 27.6%
inhibition [4]: 72.7%
inhibition [5]: 37.3%
inhibition [6]: 48.3%

COc1ccc2sc(N(Cc3cccnc3)C(=O)c3ccc(C#N)cc3)nc2c1
inhibition [2]: 53%
inhibition [3]: 50.7%
inhibition [4]: 76.9%
inhibition [8]: 21%
inhibition [9]: 10%
IC50 [10]: 32 µM
inhibition [5]: 72.3%
inhibition [12]: 7%
inhibition [13]: 9%

Cc1nc2ccccc2c(O)c1CC=C(Cl)Cl
inhibition [2]: 61.5%
inhibition [3]: 43.4%
inhibition [19]: 7%
inhibition [4]: 77.1%
inhibition [8]: 2%
inhibition [9]: 5%
IC50 [10]: 32 µM
inhibition [5]: 99.1%
IC50 [11]: 32 µM
inhibition [20]: 3%
inhibition [12]: 11%
inhibition [13]: 4%
inhibition [21]: 4%
inhibition [22]: 3%
